The record followed here is ChEMBL document CHEMBL1667791, “Opioid bifunctional ligands from morphine and the opioid pharmacophore Dmt-Tic” (Eur J Med Chem, 2011).

The target of assay [1] is T1, Mu-type opioid receptor (Homo sapiens, UniProt P35372). Briefly: Displacement of [3H]DAMGO from human mu opioid receptor expressed in CHO cells after 60 mins by scintillation counting. The format is cell-based. A general note: In a radioligand displacement assay an active substance lowers the binding of a labelled ligand.
The target in assay [2] is T2, Delta-type opioid receptor (Homo sapiens, UniProt P41143). Briefly: Displacement of [3H]naltrindole from human delta opioid receptor expressed in CHO cells after 3 hrs by scintillation counting. The format is cell-based.
The target of assay [3] is T1, Mu-type opioid receptor. Briefly: Agonist activity at human mu opioid receptor expressed in CHO cells by [35S]GTPgammaS binding assay relative to control. The format is functional, cell-based. The essentials:
(§1)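 [35S]GTPγS binding (0.080 nM final) on membranes from CHO cells stably expressing human δ (10 μg), μ (7.5 μg) or κ (15 μg) receptors. Twelve compound concentrations were tested in 50 mM Tris-HCl pH 7.4 with 3 mM MgCl2, 0.2 mM EGTA, 3 μM GDP and 100 mM NaCl, for 60 min at 30 °C. Nonspecific binding was set with 10 μM GTPγS. Samples were filtered and counted. Emax was taken relative to basal (0%). Values are mean ± S.E.M., ≥3 experiments in triplicate.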

The species entered for assay [4] is Homo sapiens. Kind of assay: Selectivity ratio of Ki for human mu opioid receptor to Ki for human delta opioid receptor.
Assay [5] addresses T3, Kappa-type opioid receptor (Homo sapiens, UniProt P41145). Briefly: Antagonist activity at human kappa opioid receptor expressed in CHO cells assessed as inhibition of […]-induced [35S]GTPgammaS binding relative to control. The format is functional, cell-based.
For assay [6], the target named is T1, Mu-type opioid receptor. Briefly: Antagonist activity at human mu opioid receptor expressed in CHO cells assessed as inhibition of DAMGO-induced [35S]GTPgammaS binding relative to control. The format is functional, cell-based. A digest of the protocol: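 Human μ-receptor CHO membranes (7.5 μg) were incubated with twelve compound concentrations plus 200 nM DAMGO and 0.080 nM [35S]GTPγS. Nonspecific binding was set with 10 μM GTPγS. Read by filtration and scintillation counting.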
A general note: Binding of GTPγS marks nucleotide exchange on a G protein.

The target of assay [7] is T3, Kappa-type opioid receptor. Kind of assay: Agonist activity at human kappa opioid receptor expressed in CHO cells by [35S]GTPgammaS binding assay relative to control. The format is functional, cell-based. A digest of the protocol:
as §1

For assay [8], the species on record is Homo sapiens. Briefly: Selectivity ratio of Ki for human kappa opioid receptor to Ki for human mu opioid receptor.
The species named for assay [9] is Homo sapiens. Briefly: Selectivity ratio of Ki for human kappa opioid receptor to Ki for human delta opioid receptor.
The target in assay [10] is T3, Kappa-type opioid receptor. Kind of assay: Displacement of [3H]U69593 from human kappa opioid receptor expressed in CHO cells after 60 mins by scintillation counting. The format is cell-based.
The target in assay [11] is T1, Mu-type opioid receptor. Briefly: Antagonist activity at human mu opioid receptor expressed in CHO cells assessed as inhibition of DAMGO-induced [35S]GTPgammaS binding. The format is functional, cell-based.
Assay [12] has as its target T2, Delta-type opioid receptor. Kind of assay: Antagonist activity at human delta opioid receptor expressed in CHO cells assessed as inhibition of […]-induced [35S]GTPgammaS binding. The format is functional, cell-based.
The target of assay [13] is T2, Delta-type opioid receptor. Kind of assay: Agonist activity at human delta opioid receptor expressed in CHO cells by [35S]GTPgammaS binding assay relative to control. The format is functional, cell-based. The essentials: as §1
Assay [14] has as its target T3, Kappa-type opioid receptor. Briefly: Antagonist activity at human kappa opioid receptor expressed in CHO cells assessed as inhibition of […]-induced [35S]GTPgammaS binding. The format is functional, cell-based.
The target in assay [15] is T2, Delta-type opioid receptor. Briefly: Antagonist activity at human delta opioid receptor expressed in CHO cells assessed as inhibition of […]-induced [35S]GTPgammaS binding relative to control. The format is functional, cell-based.

pIC50, pKi: −log10 of the molar value. Activity calls are given as the source filed them. No cut-off for these calls is given here.

A word on the pKi: it is −log10 of the Ki, conventionally taken in molar units. The low end stands for a high Ki, the high end for a low Ki. A word on the Emax: it is the maximal effect, on the per cent scale that the assay sets. As a reminder, the pIC50 is the negative decadic logarithm of the IC50, by convention in mol/L.

T3 sequence (P41145 whole entry): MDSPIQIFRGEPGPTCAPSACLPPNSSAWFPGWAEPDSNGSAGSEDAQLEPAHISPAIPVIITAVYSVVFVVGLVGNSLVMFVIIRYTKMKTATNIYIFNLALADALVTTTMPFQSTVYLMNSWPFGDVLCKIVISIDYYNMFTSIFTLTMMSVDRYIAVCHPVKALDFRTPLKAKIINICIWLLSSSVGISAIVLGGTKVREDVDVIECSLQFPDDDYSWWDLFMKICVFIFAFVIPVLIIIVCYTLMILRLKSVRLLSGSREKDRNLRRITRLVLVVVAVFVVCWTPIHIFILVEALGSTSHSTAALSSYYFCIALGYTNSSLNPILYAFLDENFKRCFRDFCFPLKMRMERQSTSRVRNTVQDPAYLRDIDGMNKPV
T1 sequence (P35372 whole entry): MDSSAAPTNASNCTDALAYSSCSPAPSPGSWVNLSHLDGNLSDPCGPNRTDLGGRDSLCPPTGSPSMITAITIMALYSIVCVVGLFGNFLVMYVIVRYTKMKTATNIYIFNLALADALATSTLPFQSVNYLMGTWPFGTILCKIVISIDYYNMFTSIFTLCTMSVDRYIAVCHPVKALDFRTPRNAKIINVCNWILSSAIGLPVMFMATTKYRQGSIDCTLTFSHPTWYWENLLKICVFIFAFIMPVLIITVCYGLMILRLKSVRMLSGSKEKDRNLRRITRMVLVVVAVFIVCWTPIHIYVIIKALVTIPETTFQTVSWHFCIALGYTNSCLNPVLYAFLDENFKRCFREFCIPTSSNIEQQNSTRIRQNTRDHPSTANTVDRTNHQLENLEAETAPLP
T2 sequence (P41143 whole entry): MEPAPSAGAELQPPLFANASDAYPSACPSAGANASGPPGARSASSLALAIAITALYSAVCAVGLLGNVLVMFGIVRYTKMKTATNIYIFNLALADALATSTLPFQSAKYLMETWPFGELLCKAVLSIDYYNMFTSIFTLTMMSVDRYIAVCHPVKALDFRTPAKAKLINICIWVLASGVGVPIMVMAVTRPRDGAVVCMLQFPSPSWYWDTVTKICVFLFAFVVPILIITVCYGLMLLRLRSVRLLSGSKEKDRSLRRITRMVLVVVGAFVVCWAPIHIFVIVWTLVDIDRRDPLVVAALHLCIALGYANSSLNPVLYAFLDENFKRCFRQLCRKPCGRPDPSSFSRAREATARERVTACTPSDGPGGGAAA

As to `Cc1cc(O)cc(C)c1C[C@@H](C(=O)N1Cc2ccccc2C[C@H]1C(=O)OC1=C2O[C@H]3[C@@H](O)C=C[C@H]4[C@H]5CC(C=C1)C2[C@]43CCN5C)N(C)C` (stereo partly drawn), the pKi was 8.96 in [1], 8.80 in assay [2] and 7.92 in assay [10]. Besides, the values for the Emax in [3], in assay [7] and in assay [13] were 0.43%, 2.6% and -4.9%, respectively. Moreover, the figures for the Ratio Ki in [4], in assay [8] and in [9] were 1.5, 11 and 7.5, respectively. The Imax in [5] was 99%; in assay [6] it was 97%; in assay [15], 120%. Further, the pIC50 in [11] was 7.89; in assay [12], 8.77; in [14], 5.51.
In the case of `Cc1cc(O)cc(C)c1C[C@@H](C(=O)N1Cc2ccccc2C[C@H]1C(=O)O)N(C)C`, the figures for the Ratio Ki in assay [8] and in assay [9] were over 4.3 and over 3740, respectively.
Turning to `Cc1cc(O)cc(C)c1C[C@@H](C(=O)N1Cc2ccccc2C[C@H]1C(=O)NCCC(=O)O)N(C)C`, in assay [8], the Ratio Ki is over 2.2.
Consider `Cc1cc(O)cc(C)c1C[C@@H](C(=O)N1Cc2ccccc2C[C@H]1C(=O)NCCC(=O)OC1=C2O[C@H]3[C@@H](O)C=C[C@H]4[C@H]5CC(C=C1)C2[C@]43CCN5C)N(C)C` (stereo partly drawn), for which the figures for the Emax in assay [3] and in assay [7] were 14% and 41%, respectively. Also, the Imax entry in [5] is “inactive”. The Imax in [6] amounted to 69%; in [15], 120%.
